Screening results as filed in PubChem.
SR-BI DiI-HDL act = activators of SR-BI mediated HDL lipid uptake. activation, % at 12.5 µM. hit rate 0.096% among 320,000. CHO ldlA[mSR-BI] cells, DiI-HDL uptake fluorescence, 3 h; 100 = double the neutral-control signal. AID 504775;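 active = mean replicate activation of at least 60% and every replicate at or above 60%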;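 also: 0% = median plate neutral-control signal and 100% = twice that signal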
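System: LDL receptor-deficient CHO ldlA cells overexpressing murine SR-BI | Timing: 3 h uptake period with compound, 37 °C | Medium: HEPES-buffered (25 mM, pH 7.4) F12 plus 0.5% BSA | Dosing: Single-point compound dose | Signal: Bottom-read fluorescence, 550/595 nm | Read-out: Retained DiI signal reflecting DiI-HDL uptake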
Vif imaging = blocks HIV Vif function | hit rate 0.35% among 340,000 | inhibition, % at 7.49 µM | HEK293T cells, Vif self-association by quenched fluorescence, imaging, 24 h; in the data active = inhibition above about 50%, passing the limit was not always enough
SR-BI HDL uptake = mouse SR-BI HDL lipid transfer inhibition. ldlA[mSR-BI] CHO cells, DiI-HDL uptake fluorescence, 3 h. inhibition, % at 12.5 µM. hit rate 0.96% among 320,000;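 active = mean replicate inhibition of at least 70% and a set share of replicates each scoring 70 or more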;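 also: 0% = median of neutral control wells and 100% = median of positive control wells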
Target sequence (Q61009 whole entry, looked up): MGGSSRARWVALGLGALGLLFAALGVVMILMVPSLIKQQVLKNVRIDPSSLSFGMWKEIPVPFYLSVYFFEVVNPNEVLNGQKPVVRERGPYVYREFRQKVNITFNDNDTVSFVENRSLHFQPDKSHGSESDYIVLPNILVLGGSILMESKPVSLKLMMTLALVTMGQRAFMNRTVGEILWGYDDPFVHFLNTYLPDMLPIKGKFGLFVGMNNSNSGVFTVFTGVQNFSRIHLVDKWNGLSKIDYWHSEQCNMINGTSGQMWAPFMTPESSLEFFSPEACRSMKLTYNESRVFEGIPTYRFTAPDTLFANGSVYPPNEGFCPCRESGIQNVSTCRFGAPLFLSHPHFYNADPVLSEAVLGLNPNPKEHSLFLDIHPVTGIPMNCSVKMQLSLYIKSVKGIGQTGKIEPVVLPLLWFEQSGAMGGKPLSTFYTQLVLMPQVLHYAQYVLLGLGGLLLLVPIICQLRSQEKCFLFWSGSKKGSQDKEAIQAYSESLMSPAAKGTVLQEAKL
SMARCA2 act = activators of SMARCA2 function; MG213 cells, MMTV-luciferase reporter, dexamethasone, overnight; activation, % at 9.1 µM; hit rate 1% among 370,000; AID 652017; in the data active = activation above about 7.8%;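 also: 0% = vehicle wells and 100% = reference activator wells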
H9c2 TAG inh = triacylglycerol accumulation inhibition; H9c2 cells, Nile Red lipid (TAG) fluorescence; cells loaded with 200 µM oleic acid; inhibition, % at 12.5 µM; hit rate 0.66% among 230,000; AID 651582;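 active = pattern-corrected inhibition of lipid staining of at least 50% with the nuclear-stain viability signal not falling by more than 50%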;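 also: 0% = DMSO wells and 100% = triacsin C control wells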
* marks the source's active call; other numbers are inactive results; ? = inconclusive; · = not tested or not shown. Shown are actives, neighbours in structure and some others; about 2.5% of the full set was active somewhere.

SMILES	SR-BI DiI-HDL act	Vif imaging	SR-BI HDL uptake	SMARCA2 act	H9c2 TAG inh
CC(=O)Nc1ccccc1Oc1ccccc1	29.5	-3.5	-29.5	0.9	-15.8
NNC(=O)c1cc2c(N3CCC(Cc4ccccc4)CC3)ncnc2s1	-79.9	-13.4	79.9*	-3.3	-38.5
CC(C)[C@@H]1CC[C@@H](C)C[C@H]1OC(=O)C[n+]1cc(-c2ccc(Cl)cc2)n2c1CCCCC2	·	-17.7	·	-5.5	80.1*
O=C(CN(Cc1ccc(Cl)cc1)C(=O)CN1C(=O)COc2ccccc21)NC1CCCC1	·	-0.7	·	4.8	·
COC(=O)Nc1nc(-c2ccccc2)c(C(=O)c2ccccc2)s1	-90.6	·	90.6*	-1.1	65.0*
CCCn1c(Sc2nnnn2-c2ccccc2)n[nH]c1=O	79.6*	-0.1	-79.6	-5.2	14.9
CCOC(=O)c1cc2occc2n1CC(=O)N1CCOCC1	-9.0	59.7*	9.0	-3.1	·
O=C(CSc1nnc(-c2cccnc2)n1-c1ccc(Cl)cc1)Nc1cccc2ccccc12	·	·	·	-5.4	·
Clc1cccc(-c2cc3nc4c(c(N5CCOCC5)n3n2)CCCC4)c1	-77.2	7.9	77.2*	2.5	·
O=C(COc1cc(F)ccc1[N+](=O)[O-])Nc1cc(S(=O)(=O)N2CCCC2)ccc1Cl	-75.0	-14.1	75.0*	-1.8	17.6
CCOC(=O)N1CCN(S(=O)(=O)c2ccc(C(=O)NNc3nc4c(C)cccc4s3)cc2)CC1	-102.5	9.4	102.5*	-2.8	1.0
CCOc1ccc(N(C(C)C(=O)N/N=C(\C)c2cccc(NC(=O)c3ccccc3)c2)S(C)(=O)=O)cc1 (stereo unspecified)	-78.4	-10.5	78.4*	1.4	10.4
COc1ccc(CC(N)c2csc(NC(=O)Nc3ccccc3Cc3ccccc3)n2)cc1 (stereo unspecified)	·	-6.3	·	-4.9	20.6
CCOC(=O)c1sc(NC(=O)c2sccc2C)cc1C	-56.6	-2.8	56.6	0.1	50.7*
CCOc1ccc2oc(C(=O)N(C)CC(=O)Nc3ccc(OCC)c(OCC)c3)c(C)c2c1	-82.5	-0.2	82.5*	-0.7	23.7
O=C(Nc1ccccc1)Nc1nc(-c2ccc(Cl)cc2)cs1	-38.4	-1.1	38.4	-4.8	·
COc1cccc(NC(=O)C(=O)c2cn(CC(=O)N3CCCC3)c3ccccc23)c1	-75.0	1.9	75.0*	-1.4	·
COc1ccc(-c2noc(C3CCCN(C(=O)Nc4ccc(C)c(F)c4)C3)n2)cc1 (stereo unspecified)	·	·	·	-4.3	·
CCCOc1c(Cl)cc(C(=O)Nc2ccc3c(c2)OCO3)cc1OCC	-78.3	3.2	78.3*	-4.8	21.2
Cc1nnc(SCC(=O)Nc2cc(S(C)(=O)=O)ccc2Cl)n1Cc1ccccc1	-0.4	8.0	0.4	-2.5	·
CSc1ccccc1OCc1cc(C(=O)NCCC2=CCCCC2)no1	5.8	-3.2	-5.8	6.0	15.1
O=C(NCCCNC(=O)c1c(F)cccc1F)c1c(F)cccc1F	-78.3	3.9	78.3*	-2.7	·
COc1ccc2[nH]c3c(c2c1)CCN1C(=O)C(CC(=O)NCCCN(C)C)C[C@H](C(=O)N2CCCCC2)[C@@]31CCc1ccccc1 (stereo partly specified)	10.7	12.0	-10.7	-0.8	13.4
Cc1ccc(C)n1-c1ccc(-n2cnnn2)cc1	21.4	2.1	-21.4	-0.2	·
COc1cccc(OCC(=O)NNC(=O)c2ccc3ccccc3c2O)c1	·	12.3	89.0*	-0.9	·
SMILES	SR-BI DiI-HDL act	Vif imaging	SR-BI HDL uptake	SMARCA2 act	H9c2 TAG inh
Cn1c(=O)[nH]c(=O)c2c1nc(N1CCCCC1)n2CCSc1nc2ccccc2o1	5.6	33.7	-5.6	-1.5	11.1
COc1cc(-c2cc(=O)c3c(O)c(OC)c(OC)c(O)c3o2)ccc1O	8.0	62.4*	-8.0	3.5	·
COC(=O)c1cc2c(c3c4cc(C)ccc4n(S(=O)(=O)c4ccc(OC)cc4)c13)C(=O)N(Cc1ccccc1OC)C2	·	·	·	-1.9	·
COc1ccc2nc3ccccc3nc2c1NC(=O)c1ccc(Cl)cc1	-7.7	105.7*	7.7	-0.9	·
Cc1ccccc1NC(=O)c1sc2nc(N3CCOCC3)c3c(c2c1N)CCCC3	-68.7	1.4	68.7	2.0	·
CCN(CC)c1ccc(C=NNC(=O)c2cc(-c3ccc(C)c(C)c3)n[nH]2)c(O)c1	·	·	·	-4.4	·
O=C(N/N=C/C=C/c1ccccc1)c1n[nH]c2c1CCC2	24.2	-90.0	-24.2	1.1	·
COC(=O)[C@]12C[C@H](CC(=O)NCC34CC5CC(CC(C5)C3)C4)C(=O)N(Cc3cccc4ccccc34)C1=C[C@H](C(C)(C)C)O[C@@H]2C	·	·	·	-2.4	·
COc1ccc(C(=O)NC2CCCCCC2)cc1S(=O)(=O)N1CCCC1	-11.3	4.6	11.3	-0.3	-1.4
COc1ccccc1N(/N=C1\Sc2ccccc2C1=O)C(C)=O	-8.5	-13.7	8.5	-0.2	69.5*
COc1ccc(OC)c(-c2cc(C(=O)Nc3c(C)nn(Cc4ccc(Cl)cc4)c3C)no2)c1	-78.4	1.2	78.4*	-0.8	·
Cc1nc(N2CCOCC2)nc(N2CCN(c3ccccc3)CC2)c1[N+](=O)[O-]	-78.4	-6.8	78.4*	0.2	34.8
O=c1c2ccccc2nnn1-c1ccccc1	356.3*	10.1	-356.3	2.1	-11.6
CCCCc1ccc(N=N/C(C(=O)Nc2ccc(NC(C)=O)cc2OC)=C(/C)O)cc1	-78.4	6.8	78.4*	-1.7	40.1
COC(=O)c1ccccc1NC(=O)Cn1cnc2cc(C)c(C)cc21	2.9	70.6*	-2.9	-3.0	·
CCOc1ccc(NC(=O)CN(C)C(=O)c2cccnc2Sc2ccc(Cl)cc2)cc1OCC	81.9*	-13.4	-81.9	-1.1	-7.1
Cc1onc(-c2ccccc2Cl)c1C(=O)NC(=S)NCCc1ccccc1	18.8	-17.8	-18.8	8.6*	·
CCOC(=O)C(C)On1c(-c2ccc(Cl)cc2)nc2ccc([N+](=O)[O-])cc21 (stereo unspecified)	-49.3	4.2	49.3	2.5	-10.4
Cc1ccc(Nc2nc(N)nc(CSCCO)n2)cc1	16.4	24.5	-16.4	5.2	1.8
CCOC(=O)C1=CC[C@@H](c2ccccc2)C(C#N)(C#N)[C@H]1/C=C/c1ccccc1	·	·	·	0.5	·
CCOC(=O)C1CCN(C(=O)/C=C/c2ccc(S(=O)(=O)N3CCOCC3)cc2)CC1	63.5*	?	-63.5	-2.3	-14.7
COCCn1c(=NC(=O)/C=C/c2ccccc2)sc2cc(NC(C)=O)ccc21	-88.4	0.1	88.4*	-0.7	·
CCC(CCC(=O)NNC(=O)Cc1ccc([N+](=O)[O-])cc1)C(=O)O (stereo unspecified)	42.8	0.9	-42.8	-3.8	15.0
CCN1C(=O)N(C(C)=O)[C@H]2C[C@H](C(=O)N3CCCC3)[C@H](C)[C@H](c3ccccc3)C[C@H]21	·	·	·	-6.2	·
COc1ccc(-c2nc(N/N=C(\C)c3ccc(O)cc3)c3ccccc3n2)cc1	·	1.6	·	-0.1	54.9*
O=C(N/N=C/c1cn(-c2ccccc2)nc1-c1cccnc1)c1ccc(F)cc1	-59.1	-2.6	59.1	1.6	11.9
COc1ccc(C2C(C(=O)Nc3c(C)cccc3C)CCC(=O)N2c2ccc(OC)cc2)cc1 (stereo unspecified)	·	·	·	-5.0	·
